# Where a SMILES comes first, the peptide text is derived from it. [ ]: non-standard residue; d: D form.
# Legend:
# Cytochrome P450 3A4 [1] = target: T1, Cytochrome P450 3A4 (Homo sapiens, UniProt P08684); test: Drug level assessed as human recombinant CYP3A4-mediated compound formation treated with 4-(tert-Butyl)-N-(6-ethoxy-5-(2-methoxyphenoxy)-[2,2'-bipyrimidin]-4-yl)benzenesulfonamide at 5 uM in presence of NADPH after 30 mins by LC-MS/MS analysis; format: ADME; conditions: recombinant enzyme, 0.5 h
# In short: (§1)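 Substrate at 5 μM final in 100 mM potassium phosphate, pH 7.4, incubated with human liver microsomes or baculovirus-expressed recombinant CYP3A4, 2D6 or 2C9. Reaction started with 1 mM NADPH and run 0, 15 and 30 min at 37 °C. Stopped with ice-cold acetonitrile containing labetalol internal standard, then centrifuged. Supernatant analysed by LC-MS/MS on a C18 column at 40 °C. Blank was enzyme without substrate.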
# [2] = Drug level in human liver microsomes treated with 4-(tert-Butyl)-N-(6-ethoxy-5-(2-methoxyphenoxy)-[2,2'-bipyrimidin]-4-yl)benzenesulfonamide at 5 uM in presence of NADPH after 30 mins by LC-MS/MS analysis; format: ADME; conditions: 0.5 h; in short: as §1
# Cytochrome P450 2C9 [3] = target: T2, Cytochrome P450 2C9 (Homo sapiens, UniProt P11712); test: Drug level assessed as human recombinant CYP2C9-mediated compound formation treated with 4-(tert-Butyl)-N-(6-ethoxy-5-(2-methoxyphenoxy)-[2,2'-bipyrimidin]-4-yl)benzenesulfonamide at 5 uM in presence of NADPH after 30 mins by LC-MS/MS analysis; format: ADME; conditions: recombinant enzyme, 0.5 h; in short: as §1
# [4] = Retention time of the compound; format: physicochemical
# [5] = target: T3, Endothelin receptor type B (Homo sapiens) (UniProt P24530); test: (§2) Antagonist activity at ETB receptor in human BSMC assessed as inhibition of endothelin-1 or 3-mediated Ca2+ mobilization preincubated for 5 mins followed by endothelin-1 or 3 addition by fura-2/AM dye-based spectrofluorimetric method; format: functional
# T3 sequence (whole entry): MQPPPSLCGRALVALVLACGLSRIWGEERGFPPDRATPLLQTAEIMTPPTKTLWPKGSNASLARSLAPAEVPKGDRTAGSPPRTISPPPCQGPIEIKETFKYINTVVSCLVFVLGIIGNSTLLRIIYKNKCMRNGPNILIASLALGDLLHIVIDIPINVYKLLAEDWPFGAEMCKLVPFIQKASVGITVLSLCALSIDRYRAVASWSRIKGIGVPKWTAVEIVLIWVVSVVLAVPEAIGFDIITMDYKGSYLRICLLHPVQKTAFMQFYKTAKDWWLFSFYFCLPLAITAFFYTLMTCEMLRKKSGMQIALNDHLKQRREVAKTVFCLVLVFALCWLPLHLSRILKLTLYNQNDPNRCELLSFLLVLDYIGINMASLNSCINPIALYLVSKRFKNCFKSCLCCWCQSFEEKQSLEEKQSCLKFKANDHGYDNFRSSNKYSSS
# [6] = target: T4, Endothelin receptor type B (Homo sapiens, UniProt P24530); test: as §2; format: functional
# T4 sequence (P24530 whole entry): T3 sequence (whole entry)
# Endothelin-1 receptor = target: T5, Endothelin-1 receptor (Homo sapiens, UniProt P25101); test: Antagonist activity at ETA receptor in human SKNMC cells assessed as inhibition of endothelin-1-mediated Ca2+ mobilization by fura-2/AM dye-based spectrofluorimetric method
# T5 sequence (P25101 whole entry): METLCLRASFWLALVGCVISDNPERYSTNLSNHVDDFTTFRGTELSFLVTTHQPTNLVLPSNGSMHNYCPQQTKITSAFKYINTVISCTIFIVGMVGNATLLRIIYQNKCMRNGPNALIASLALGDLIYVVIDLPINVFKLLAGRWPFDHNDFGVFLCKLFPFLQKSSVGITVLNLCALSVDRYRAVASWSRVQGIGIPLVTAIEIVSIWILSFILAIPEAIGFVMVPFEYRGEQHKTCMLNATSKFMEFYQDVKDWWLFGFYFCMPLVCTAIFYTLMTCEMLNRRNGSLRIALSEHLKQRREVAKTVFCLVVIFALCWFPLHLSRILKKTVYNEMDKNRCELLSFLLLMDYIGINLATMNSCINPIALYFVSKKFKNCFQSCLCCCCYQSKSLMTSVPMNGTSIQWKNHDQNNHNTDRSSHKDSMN
# [7] = Metabolic stability in human liver microsomes assessed as parent compound remaining at 5 uM in presence of NADPH after 30 mins by LC-MS/MS analysis; format: ADME; conditions: read-out: Stability
# In short: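 Pooled human liver microsomes in 100 mM potassium phosphate, pH 7.4, with test compound at 5 μM final. Reaction started with 1 mM NADPH (final) and run at 37 °C in a shaking water bath for 0, 15 and 30 min. Stopped with an equal volume of ice-cold acetonitrile containing 0.6 μM labetalol as internal standard. Protein was spun out and the supernatant analysed by LC-MS/MS. Blank had no compound.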
# Cytochrome P450 3A4 [8] = target: T1, Cytochrome P450 3A4; test: Drug metabolism assessed as human recombinant CYP3A4-mediated metabolite formation by measuring parent compound remaining at 5 uM in presence of NADPH after 30 mins by LC-MS/MS analysis; format: ADME; conditions: recombinant enzyme, 0.5 h; in short: as §1
# Cytochrome P450 2C9 [9] = target: T2, Cytochrome P450 2C9; test: Drug metabolism assessed as human recombinant CYP2C9-mediated metabolite formation by measuring parent compound remaining at 5 uM in presence of NADPH after 30 mins by LC-MS/MS analysis; format: ADME; conditions: recombinant enzyme, 0.5 h; in short: as §1
# [10] = Drug metabolism in human liver microsomes assessed as formation of 4-(1-hydroxy-2-methylpropan-2-yl)-N-(6-(2-hydroxyethoxy)-5-(2-methoxyphenoxy)-2,2'-bipyrimidin-4-yl)benzenesulfonamide at 5 uM in presence of NADPH after 30 mins by LC-MS/MS analysis; format: ADME; conditions: 0.5 h; in short: as §1
# [11] = Drug metabolism in human liver microsomes assessed as formation of 4-tert-butyl-N-(6-(2-hydroxyethoxy)-5-(2-hydroxyphenoxy)-2,2'-bipyrimidin-4-yl)benzenesulfonamide at 5 uM in presence of NADPH after 30 mins by LC-MS/MS analysis; format: ADME; conditions: 0.5 h; in short: as §1
# [12] = Drug metabolism in human liver microsomes assessed as formation of 4-(1-hydroxy-2-methylpropan-2-yl)-N-(6-(2-hydroxyethoxy)-5-(2-hydroxyphenoxy)-2,2'-bipyrimidin-4-yl)benzenesulfonamide at 5 uM in presence of NADPH after 30 mins by LC-MS/MS analysis; format: ADME; conditions: 0.5 h; in short: as §1
# Cytochrome P450 3A4 [13] = target: T1, Cytochrome P450 3A4; test: Drug metabolism assessed as human recombinant CYP3A4-mediated formation of 4-(1-hydroxy-2-methylpropan-2-yl)-N-(6-(2-hydroxyethoxy)-5-(2-methoxyphenoxy)-2,2'-bipyrimidin-4-yl)benzenesulfonamide at 5 uM in presence of NADPH after 30 mins by LC-MS/MS analysis; format: ADME; conditions: recombinant enzyme, 0.5 h; in short: as §1
# Cytochrome P450 3A4 [14] = target: T1, Cytochrome P450 3A4; test: Drug metabolism assessed as human recombinant CYP3A4-mediated formation of 4-tert-butyl-N-(6-(2-hydroxyethoxy)-5-(2-hydroxyphenoxy)-2,2'-bipyrimidin-4-yl)benzenesulfonamide at 5 uM in presence of NADPH after 30 mins by LC-MS/MS analysis; format: ADME; conditions: recombinant enzyme, 0.5 h; in short: as §1
# Cytochrome P450 3A4 [15] = target: T1, Cytochrome P450 3A4; test: Drug metabolism assessed as human recombinant CYP3A4-mediated formation of 4-(1-hydroxy-2-methylpropan-2-yl)-N-(6-(2-hydroxyethoxy)-5-(2-hydroxyphenoxy)-2,2'-bipyrimidin-4-yl)benzenesulfonamide at 5 uM in presence of NADPH after 30 mins by LC-MS/MS analysis; format: ADME; conditions: recombinant enzyme, 0.5 h; in short: as §1
# Cytochrome P450 2C9 [16] = target: T2, Cytochrome P450 2C9; test: Drug metabolism assessed as human recombinant CYP2C9-mediated formation of 4-(1-hydroxy-2-methylpropan-2-yl)-N-(6-(2-hydroxyethoxy)-5-(2-methoxyphenoxy)-2,2'-bipyrimidin-4-yl)benzenesulfonamide at 5 uM in presence of NADPH after 30 mins by LC-MS/MS analysis; format: ADME; conditions: recombinant enzyme, 0.5 h; in short: as §1
# Cytochrome P450 2D6 = Cytochrome P450 2D6 (Homo sapiens, UniProt P10635); test: Drug metabolism assessed as human recombinant CYP2D6-mediated metabolite formation by measuring parent compound remaining at 5 uM in presence of NADPH after 30 mins by LC-MS/MS analysis; format: ADME; conditions: recombinant enzyme, 0.5 h; in short: as §1
# [17] = Cytotoxicity against CHOK1 cells assessed as decrease in cell viability after 24 hrs by MTT assay; format: toxicity, cell-based, Cricetulus griseus; conditions: Chinese hamster, CHO-K1 cells
# In short: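 CHO-k1 cells grown in phenol-red-free DMEM/F-12 with 10% FBS, seeded at 20,000 cells/well and allowed to attach overnight. Exposure was 24 h to 0.1–200 μM, with DMSO as vehicle control. MTT at 1 mg/mL for 3 h at 37 °C, formazan dissolved in DMSO, absorbance read at 570 nm. Data given as % OD of vehicle control; IC50 taken from dose–response curve fits.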
# Cytochrome P450 3A4 [18] = target: T1, Cytochrome P450 3A4; test: Drug level assessed as human recombinant CYP3A4-mediated compound formation treated with bosentan at 5 uM in presence of NADPH after 30 mins by LC-MS/MS analysis; format: ADME; conditions: recombinant enzyme, 0.5 h; in short: as §1
# [19] = Drug level in human liver microsomes treated with bosentan at 5 uM in presence of NADPH after 30 mins by LC-MS/MS analysis; format: ADME; conditions: 0.5 h; in short: as §1
# Cytochrome P450 2C9 [20] = target: T2, Cytochrome P450 2C9; test: Drug level assessed as human recombinant CYP2C9-mediated compound formation treated with bosentan at 5 uM in presence of NADPH after 30 mins by LC-MS/MS analysis; format: ADME; conditions: recombinant enzyme, 0.5 h; in short: as §1
# T2 sequence (P11712 whole entry): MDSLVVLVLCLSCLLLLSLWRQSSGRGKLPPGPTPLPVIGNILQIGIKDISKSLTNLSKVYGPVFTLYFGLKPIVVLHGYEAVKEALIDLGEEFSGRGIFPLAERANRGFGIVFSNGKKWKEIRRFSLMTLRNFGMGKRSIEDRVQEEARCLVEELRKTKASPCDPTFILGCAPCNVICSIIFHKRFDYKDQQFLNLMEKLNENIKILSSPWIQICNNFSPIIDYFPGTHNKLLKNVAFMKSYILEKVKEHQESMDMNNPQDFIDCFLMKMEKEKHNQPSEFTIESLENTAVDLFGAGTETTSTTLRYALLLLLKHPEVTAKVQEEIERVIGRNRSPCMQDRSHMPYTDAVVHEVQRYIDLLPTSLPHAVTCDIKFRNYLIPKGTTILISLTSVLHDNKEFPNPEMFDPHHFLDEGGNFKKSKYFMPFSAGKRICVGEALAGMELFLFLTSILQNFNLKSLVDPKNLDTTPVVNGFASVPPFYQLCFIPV
# T1 sequence (P08684 whole entry): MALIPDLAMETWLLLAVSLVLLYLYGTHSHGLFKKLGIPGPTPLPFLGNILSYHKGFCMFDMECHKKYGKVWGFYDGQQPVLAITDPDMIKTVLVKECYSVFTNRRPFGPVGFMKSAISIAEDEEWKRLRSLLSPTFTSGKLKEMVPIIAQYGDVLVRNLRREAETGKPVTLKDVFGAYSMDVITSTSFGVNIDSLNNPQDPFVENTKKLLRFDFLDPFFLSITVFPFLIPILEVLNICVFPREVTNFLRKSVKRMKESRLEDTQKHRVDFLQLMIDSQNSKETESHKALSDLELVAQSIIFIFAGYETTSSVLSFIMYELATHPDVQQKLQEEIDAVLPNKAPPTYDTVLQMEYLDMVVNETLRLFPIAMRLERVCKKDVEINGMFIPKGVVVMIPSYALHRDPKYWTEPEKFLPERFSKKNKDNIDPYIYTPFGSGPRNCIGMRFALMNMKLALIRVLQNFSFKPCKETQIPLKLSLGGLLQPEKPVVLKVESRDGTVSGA
# Chain of Cytochrome P450 2D6 (P10635 whole entry): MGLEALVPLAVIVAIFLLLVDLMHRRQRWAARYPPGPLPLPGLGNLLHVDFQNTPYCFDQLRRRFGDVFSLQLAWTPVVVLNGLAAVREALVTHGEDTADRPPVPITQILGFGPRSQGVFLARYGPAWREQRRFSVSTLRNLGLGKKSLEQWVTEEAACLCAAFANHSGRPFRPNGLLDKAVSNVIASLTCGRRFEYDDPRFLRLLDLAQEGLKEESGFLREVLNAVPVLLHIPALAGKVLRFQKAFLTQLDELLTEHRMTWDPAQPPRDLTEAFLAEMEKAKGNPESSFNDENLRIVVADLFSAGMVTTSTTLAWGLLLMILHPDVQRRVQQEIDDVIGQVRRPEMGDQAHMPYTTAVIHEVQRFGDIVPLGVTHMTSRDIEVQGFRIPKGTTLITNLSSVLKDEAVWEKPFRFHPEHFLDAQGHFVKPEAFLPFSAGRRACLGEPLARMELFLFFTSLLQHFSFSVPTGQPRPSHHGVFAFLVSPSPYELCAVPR
compound,measurement,setting,value
CCOc1nc(-c2ncccn2)nc(NS(=O)(=O)c2ccc(C(C)(C)CO)cc2)c1Oc1ccccc1OC,Drug metabolism,Cytochrome P450 3A4 [1],Metabolite_Detected
same,Drug metabolism,[2],Metabolite_Detected
same,Drug metabolism,Cytochrome P450 2C9 [3],Metabolite_Detected
same,Retention_time,[4],4.99 min
CCCC[C@@H](NC(=O)[C@@H](Cc1cn(C(=O)OC)c2ccccc12)NC(=O)[C@H](CC(C)(C)C)NC(=O)N1[C@H](C)CCC[C@@H]1C)C(=O)O,Kb,[5],0.5 nM
same,IC50,[6],0.41 nM
CC(C)C[C@@H]1NC(=O)[C@@H](C(C)C)NC(=O)[C@@H]2CCCN2C(=O)[C@@H](CC(=O)O)NC(=O)[C@@H](Cc2c[nH]c3ccccc23)NC1=O [BQ-123] (cyclo(L[dW][dD]P[dV])),IC50,Endothelin-1 receptor,0.62 nM
COc1ccccc1Oc1c(NS(=O)(=O)c2ccc(C(C)(C)C)cc2)nc(-c2ncccn2)nc1OCCO [BOSENTAN],"remaining at 0.5 h, 5 µM",[7],91.6%
same,Stability,Cytochrome P450 3A4 [8],20.9%
same,Stability,Cytochrome P450 2C9 [9],75.8%
same,Drug metabolism,[10],Metabolite_Detected
same,Drug metabolism,[11],Metabolite_Detected
same,Drug metabolism,[12],Metabolite_Detected
same,Drug metabolism,Cytochrome P450 3A4 [13],Metabolite_Detected
same,Drug metabolism,Cytochrome P450 3A4 [14],Metabolite_Detected
same,Drug metabolism,Cytochrome P450 3A4 [15],Metabolite_Detected
same,Drug metabolism,Cytochrome P450 2C9 [16],Metabolite_Detected
same,Retention_time,[4],5.1 min
same,Stability,Cytochrome P450 2D6,> 99%
same,IC50 at 24 h,[17],196000 nM
COc1ccccc1Oc1c(NS(=O)(=O)c2ccc(C(C)(C)CO)cc2)nc(-c2ncccn2)nc1OCCO,Drug metabolism,Cytochrome P450 3A4 [18],Metabolite_Detected
same,Drug metabolism,[19],Metabolite_Detected
same,Drug metabolism,Cytochrome P450 2C9 [20],Metabolite_Detected
same,Retention_time,[4],3.79 min

# Reference: ChEMBL document CHEMBL3861962 (Eur J Med Chem, 2016)
